Results on one compound are retold here after the M2OR odorant receptor database.

Holding throughout (details): stereoisomer not certain
Experiment [1] has as its system OR1A1 A154T N155S. The procedure, abridged: (§1)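 Assay methods differ from source to source, frequently being transient luciferase assays in mammalian cell lines. For each receptor–molecule pair, the label responsive (active) applies when the original authors judged the measured signal statistically different from baseline, and non-responsive (inactive) applies otherwise.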

The subject of experiment [2] is OR1A1 G108A N109K A154T N155S. The method in brief: as §1
For experiment [3], the system named is OR1A1 G108A N109K. The procedure, abridged: as §1
Experiment [4] has as its system OR1A1 G108A. The procedure, abridged:
as §1

Experiment [5] has as its system OR1A1 I114T. The procedure, abridged:
as §1

For experiment [6], the system named is OR1A1 I205V. The method in brief:
as §1

Experiment [7] concerns OR1A1 N109K. The procedure, abridged:
as §1

Experiment [8] relates to OR1A1 T110A. The procedure, abridged: as §1
Chain of OR1A1 T110A (as listed by the source, stated change not applied): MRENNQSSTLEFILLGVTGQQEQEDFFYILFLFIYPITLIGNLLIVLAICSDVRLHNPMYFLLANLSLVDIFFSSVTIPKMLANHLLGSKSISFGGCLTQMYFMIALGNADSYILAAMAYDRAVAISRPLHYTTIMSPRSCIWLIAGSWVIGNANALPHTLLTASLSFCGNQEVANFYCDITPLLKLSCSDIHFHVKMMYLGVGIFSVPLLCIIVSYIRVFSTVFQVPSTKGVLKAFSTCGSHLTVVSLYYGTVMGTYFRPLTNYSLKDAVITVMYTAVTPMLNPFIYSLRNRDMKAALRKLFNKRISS
The test system of experiment [9] is OR1A1 T277V. The procedure, abridged:
as §1

For experiment [10], the system named is OR1A1 T99M. The procedure, abridged:
as §1

Experiment [11] concerns OR1A1 V254T. The method in brief: as §1
Chain of OR1A1 V254T (as listed by the source, stated change not applied): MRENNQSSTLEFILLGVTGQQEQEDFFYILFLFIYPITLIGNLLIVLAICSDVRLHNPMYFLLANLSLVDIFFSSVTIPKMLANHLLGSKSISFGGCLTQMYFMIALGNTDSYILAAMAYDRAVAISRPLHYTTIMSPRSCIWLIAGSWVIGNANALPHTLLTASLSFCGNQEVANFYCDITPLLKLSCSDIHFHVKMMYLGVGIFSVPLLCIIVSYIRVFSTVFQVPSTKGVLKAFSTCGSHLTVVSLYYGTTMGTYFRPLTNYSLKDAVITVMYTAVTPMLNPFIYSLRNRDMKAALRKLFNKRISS

Chain of OR1A1 I114T (as listed by the source, stated change not applied): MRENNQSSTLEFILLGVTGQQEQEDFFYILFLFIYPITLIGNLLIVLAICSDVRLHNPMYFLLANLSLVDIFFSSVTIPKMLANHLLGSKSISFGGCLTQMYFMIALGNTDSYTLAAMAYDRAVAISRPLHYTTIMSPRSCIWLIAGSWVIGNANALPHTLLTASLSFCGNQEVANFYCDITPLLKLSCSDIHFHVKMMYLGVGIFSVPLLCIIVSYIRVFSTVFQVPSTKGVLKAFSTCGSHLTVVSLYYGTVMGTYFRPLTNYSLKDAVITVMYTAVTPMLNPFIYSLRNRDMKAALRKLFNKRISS
Chain of OR1A1 I205V (as listed by the source, stated change not applied): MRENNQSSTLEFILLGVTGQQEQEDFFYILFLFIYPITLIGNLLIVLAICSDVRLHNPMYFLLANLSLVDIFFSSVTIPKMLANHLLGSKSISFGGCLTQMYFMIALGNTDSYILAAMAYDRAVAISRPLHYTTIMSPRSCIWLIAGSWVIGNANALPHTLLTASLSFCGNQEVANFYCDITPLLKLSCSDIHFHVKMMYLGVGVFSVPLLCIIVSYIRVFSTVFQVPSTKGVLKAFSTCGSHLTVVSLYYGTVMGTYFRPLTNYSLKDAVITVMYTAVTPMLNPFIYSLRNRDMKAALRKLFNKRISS
Chain of OR1A1 T99M (as listed by the source, stated change not applied): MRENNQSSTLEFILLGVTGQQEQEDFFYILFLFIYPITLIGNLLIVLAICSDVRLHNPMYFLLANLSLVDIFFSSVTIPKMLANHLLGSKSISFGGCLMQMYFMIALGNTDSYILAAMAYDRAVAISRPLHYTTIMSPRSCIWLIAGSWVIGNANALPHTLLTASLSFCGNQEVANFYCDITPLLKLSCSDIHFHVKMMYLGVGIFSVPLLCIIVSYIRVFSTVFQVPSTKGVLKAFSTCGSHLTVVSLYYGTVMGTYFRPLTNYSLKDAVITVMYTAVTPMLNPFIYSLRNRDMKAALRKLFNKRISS
Chain of OR1A1 N109K (as listed by the source, stated change not applied): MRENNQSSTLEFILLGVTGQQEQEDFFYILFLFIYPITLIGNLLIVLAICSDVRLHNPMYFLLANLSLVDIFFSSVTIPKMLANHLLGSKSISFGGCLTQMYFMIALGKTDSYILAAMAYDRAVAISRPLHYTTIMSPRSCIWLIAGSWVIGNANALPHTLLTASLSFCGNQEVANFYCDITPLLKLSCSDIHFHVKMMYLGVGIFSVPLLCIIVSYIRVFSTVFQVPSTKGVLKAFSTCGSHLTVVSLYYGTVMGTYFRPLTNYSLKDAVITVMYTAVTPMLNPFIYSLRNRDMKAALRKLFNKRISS
Chain of OR1A1 G108A (as listed by the source, stated change not applied): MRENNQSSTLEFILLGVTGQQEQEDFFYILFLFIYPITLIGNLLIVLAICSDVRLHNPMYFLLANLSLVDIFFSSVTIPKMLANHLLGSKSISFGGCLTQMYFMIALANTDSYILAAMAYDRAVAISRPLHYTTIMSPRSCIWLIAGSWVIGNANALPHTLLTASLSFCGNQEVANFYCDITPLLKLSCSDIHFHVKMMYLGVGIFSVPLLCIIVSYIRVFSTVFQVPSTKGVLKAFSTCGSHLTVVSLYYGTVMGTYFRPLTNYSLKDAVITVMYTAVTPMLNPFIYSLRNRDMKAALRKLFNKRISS
Chain of OR1A1 T277V (as listed by the source, stated change not applied): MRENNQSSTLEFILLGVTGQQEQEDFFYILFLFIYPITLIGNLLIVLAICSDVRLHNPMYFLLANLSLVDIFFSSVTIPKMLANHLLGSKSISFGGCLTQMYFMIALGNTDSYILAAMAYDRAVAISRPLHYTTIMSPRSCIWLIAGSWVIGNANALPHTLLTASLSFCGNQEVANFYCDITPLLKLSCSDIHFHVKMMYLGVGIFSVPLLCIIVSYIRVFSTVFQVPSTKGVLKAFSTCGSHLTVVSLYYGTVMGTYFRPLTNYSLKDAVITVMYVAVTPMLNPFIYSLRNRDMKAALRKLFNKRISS

Turning to `CC(C)=CCCC(C)CCO` (stereo unspecified), the “odorant receptor agonist call” value in [1], in experiment [5], in experiment [6], in [8], in experiment [9] and in experiment [10] was “active” throughout. Also, the “odorant receptor agonist call” value in [11] was “active”. The “odorant receptor agonist call” value in experiment [2], in experiment [3], in [4] and in [7] was “inactive” in each case.
